The test system of series [1] is ECa109 cells. Briefly: Annexin V-FITC/PI flow cytometry apoptosis assay, ECa109. It is filed as cell-based, human. The following applies: ECa109, CQ 20 μmol/L alone, 72 h, Fig. 5D.
Series [2] relates to EC9706 cells. Briefly: Annexin V-FITC/PI flow cytometry apoptosis assay, EC9706. It is filed as cell-based, human. The following applies: EC9706, CQ 20 μmol/L alone, 72 h, Fig. 5D.
Series [3] concerns LC3B-II, P62, ATG3, ATG5, ATG7. In words: Western blot of autophagy proteins in ESCC cells. It is filed as cell-based, human. The following applies: ECa109 and EC9706 cells. On the technique in general: A western blot detects proteins with antibodies after separation by electrophoresis.
In the next series the test system is NRF2, HO-1. In words: Western blot of NRF2. It is filed as cell-based, human. The settings on record: ECa109 and EC9706 cells.
Series [4] in a line: Toxicity evaluation in xenograft mice. It counts as in vivo, athymic BALB/c male nude mice. The following applies: for HCT / HGB / MCH / MCHC / MCV / MPV / PLT / RBC / RDW / WBC: blood of xenograft mice, end of treatment; for Toxicity to nude mice (overall): therapeutic doses: SFN 5 mg/kg, CQ 60 mg/kg i.p. every other day, two weeks.
Series [5] deals with ECa109 cells. In words: CCK-8 cell proliferation assay, ECa109. It counts as cell-based, human. The following applies: for IC50: Homo sapiens. Put shortly: (§1)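 Cells were kept in RPMI-1640 with 10% FBS, penicillin and streptomycin at 37 °C and 5% CO2. They were seeded in 96-well plates and exposed to the test compound over graded concentrations (e.g., 0–80 μmol/L) for 24, 48 or 72 h, alone or with modulators. CCK-8 reagent was then added, and optical density was read after a further 4 h. n = 3.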

Series [6] deals with EC9706 cells. In words: CCK-8 cell proliferation assay, EC9706. It counts as cell-based, human. The following applies: for IC50: Homo sapiens. In short, it runs like this:
as §1
(Formazan colour is commonly taken as a measure of viable cells.)

Series [7] has as its system ECa109 cells. Briefly: Clonogenic assay, ECa109. It is filed as cell-based, human. Put shortly: (§2)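 Cells in RPMI-1640 with 10% FBS at 37 °C, 5% CO2, seeded at 1 × 10³ cells/well in 6-well plates. Exposed to test compound (0, 5, 10 μmol/L) and grown 7 days. Colonies rinsed with PBS three times, fixed in 4% paraformaldehyde for 20 min, stained with 1% crystal violet for 30 min, then counted. Three independent experiments.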

The subject of series [8] is EC9706 cells. In words: Clonogenic assay, EC9706. It counts as cell-based, human. Put shortly:
as §2

A further series deals with Het-1A cells. Briefly: CCK-8 cell proliferation assay, Het-1A. It counts as cell-based. The following applies: Homo sapiens.
In series [9] the test system is cleaved-caspase 9, BAX, BCL-2. In words: Western blot of apoptotic markers in ESCC cells. It counts as cell-based, human. The settings on record: ECa109 and EC9706 cells, SFN 10 μmol/L, 0-24 h, Fig. 2B. Put shortly: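 ECa109 and EC9706 cells were exposed to 10 μmol/L test compound for 0, 3, 6, 12 and 24 h. Equal protein (30 μg) was separated by SDS-PAGE and transferred to nitrocellulose. Membranes were blocked in 5% skimmed milk for 2 h at room temperature, given primary antibody overnight at 4 °C and secondary antibody for 2 h. Detection by ECL, bands quantified by densitometry, n = 3.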

The subject of the next series is ECa109 xenografts. Briefly: ECa109 xenograft in nude mice, anti-tumor efficiency. The settings on record: ECa109 xenograft tumors, Fig. 7D. It counts as in vivo, athymic BALB/c male nude mice. Put shortly: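 Male athymic BALB/c nude mice (4–6 weeks old, acclimatised 1 week) received 1 × 10^7 ECa109 cells in 0.2 mL PBS subcutaneously into the right flank. At 90–120 mm3, mice were randomised (n = 5): saline, test compound 5 mg/kg, autophagy inhibitor 60 mg/kg, or combination, i.p. every other day for two weeks. Paraffin sections of fixed tumours were TUNEL-stained; brown positive cells were counted per 1500 tumour cells.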

The subject of series [10] is mRFP-GFP-LC3 puncta (autophagosomes, autolysosomes). Briefly: mRFP-GFP-LC3 adenovirus autophagy flux, confocal microscopy. It counts as cell-based, human. The settings on record: ECa109 and EC9706 cells, SFN 10 μmol/L or bafilomycin A1 100 nmol/L, 24 h, Fig. 3D. Put shortly: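 ECa109 and EC9706 cells (3 × 10⁵/well) were infected with mRFP-GFP-LC3 adenovirus for 48 h, then replated on glass-bottom dishes at 1 × 10⁴ cells/well. Treated with 10 μmol/L test compound or 100 nmol/L bafilomycin A1 for 24 h, fixed in 4% paraformaldehyde for 20 min and imaged by confocal microscopy. Yellow (green+red) puncta were scored as autophagosomes and red as autolysosomes, n = 3.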

Series [11] concerns LC3, P62, NRF2, HO-1, BCL-2, BAX, cleaved-caspase 9. In words: Western blot of tumor tissues from xenograft mice. It counts as in vivo, athymic BALB/c male nude mice. The following applies: SFN 5 mg/kg, Fig. 7G. Put shortly: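 Male athymic BALB/c nude mice, 4–6 weeks old, received 1 × 10⁷ ECa109 cells in 0.2 mL PBS s.c. in the right flank. […] Excised tumors were stored at −80 °C and immunoblotted (ECL detection), n = 3.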

Where [12] appears, read: organ weight/body weight × 100, xenograft mice, SFN 5 mg/kg, CQ 60 mg/kg i.p.

The structures appear in SMILES notation. Peptide text beside a SMILES is read from it. * marks the point of attachment. Cbz = O=C(OCc1ccccc1)*; CH2F = FC*

For `CCN(CC)CCCC(C)Nc1ccnc2cc(Cl)ccc12` (stereo not shown) [CQ, chloroquine, reference compound], the “Effect on cell apoptosis” value in the series with ECa109 cells [1] is reported as “no obvious effects on cell apoptosis”. Further, the “Effect on cell apoptosis” value with EC9706 cells [2] was “no obvious effects on cell apoptosis”. Further, the “Expression of LC3B-II and P62” value in series [3] (CQ 20 μmol/L alone, Fig. 3C) was “promoted expression LC3B-II and P62”. Besides, the “Effect of CQ on SFN-induced NRF2 in nucleus” value with NRF2, HO-1 (CQ 20 μmol/L combined with SFN 10 μmol/L, 48 h, Fig. 5F) is recorded as “markedly inhibited the activation of SFN to NRF2”. Also, in series [4] (SFN 5 mg/kg, CQ 60 mg/kg i.p.), the HCT is reported as 43.05 ± 1.75%, the HGB is 140.67 ± 6.31 g/L, the MCH stood at 15.28 ± 0.28 pg and the MCHC came out at 326.67 ± 4.50 g/L. Moreover, in series [4] (SFN 5 mg/kg, CQ 60 mg/kg i.p.), the MCV is reported as 50.10 ± 0.78 fL, the MPV is given as 6.52 ± 0.13 fL, the PLT was 941.00 ± 45.99 × 10^9/L and the RBC is on record as 8.60 ± 0.38 × 10^12/L. In addition, in [4] (SFN 5 mg/kg, CQ 60 mg/kg i.p.), the RDW is given as 16.38 ± 0.08% and the WBC was 4.71 ± 0.99 × 10^9/L. For the same compound, the “Toxicity to nude mice (overall)” value in series [4] is on record as “no obvious toxicity”.
In the case of `Cc1ccccc1C(=O)N1CCc2cc(-c3nc(NC(=O)Cc4ccc5c(c4)OCO5)sc3C)ccc21` [ML385, reference compound], the “Effect on cell viability (CCK-8)” value in the series with ECa109 cells [5] (ECa109, ML385 0-200 μmol/L, 48 and 72 h, Fig. 4E) is “significantly inhibited cell viability”; in the series with EC9706 cells [6] (EC9706, ML385 0-200 μmol/L, 48 and 72 h, Fig. 4E), “significantly inhibited cell viability”. In addition, the “Effect on colony formation” value was “significantly inhibited cell viability and colony formation” in the series with ECa109 cells [7] (ECa109, ML385, 7 days, Fig. 4F); “significantly inhibited cell viability and colony formation” in the series with EC9706 cells [8] (EC9706, ML385, 7 days, Fig. 4F). Also, the “Expression of LC3B-II and P62” value in series [3] (ML385 20 μmol/L alone, Fig. 4D) is “inhibited LC3B-II and promoted P62 expression”. For the same compound, the “Expression of NRF2 and HO-1” value in the series on NRF2, HO-1 (ML385 5-30 μmol/L, Fig. 4C) is “decreased expression of NRF2 and HO-1 in a dose-dependent manner”.
A word on the IC50: it is the concentration at which inhibition is half-maximal. In the series with ECa109 cells [5] (ECa-109, 24 h), `C[S+]([O-])CCCCN=C=S` (stereo not shown) [SFN, Sulforaphane] showed an IC50 of 47.4 ± 1.68 µM. Besides, it took 20.8 ± 1.32 µM to reach half-maximal inhibition with ECa109 cells [5] (ECa-109, 48 h) (IC50). Also, the midpoint of inhibition in the series with ECa109 cells [5] (ECa-109, 72 h), the IC50, lay at 15.2 ± 1.18 µM. The same compound gave an IC50 in the series on EC9706 cells [6] (EC9706, 24 h) of 75.3 ± 1.88 µM. Moreover, it took 41 ± 1.7 µM to reach half-maximal inhibition with EC9706 cells [6] (EC9706, 48 h) (IC50). The IC50 in the series with EC9706 cells [6] (EC9706, 72 h) is 17.5 ± 1.24 µM. In the series with Het-1A cells (48 h), this compound yielded an IC50 of 34.1 ± 1.53 µM. In the series with Het-1A cells (72 h), this compound registered a half-inhibitory concentration (IC50) of 21.3 ± 1.33 µM. For the same compound, in the series with ECa109 cells [7] (ECa109, SFN 5 and 10 μmol/L, 7 days, Fig. 1C), the “Effect on colony formation” value is given as “significantly inhibited the colony formation”. The “Effect on colony formation” value in the series with EC9706 cells [8] (EC9706, SFN 5 and 10 μmol/L, 7 days, Fig. 1C) is “significantly inhibited the colony formation”. For the same compound, the “Level of cleaved-caspase 9” value in [9] is “increased the levels of cleaved-caspase 9 in a time-dependent manner”. The “Expression of LC3B-II and P62” value in [3] (SFN 10 μmol/L, 0-24 h, Fig. 3A) is “increased LC3B-II and decreased P62”. Besides, the “Expression of ATG3, ATG5 and ATG7” value in series [3] (SFN 10 μmol/L, 0-24 h, Fig. 4A) is listed as “no changes”. Moreover, in the series with NRF2, HO-1 (SFN 5 and 10 μmol/L, Fig. 4B), the “Expression of NRF2 in nucleus” value is reported as “increased the expression of NRF2 in nucleus”. In addition, the “TUNEL positive cells in tumor tissue compared with control” value in the series on ECa109 xenografts is given as “large number of TUNEL positive cells”. In [4] (SFN 5 mg/kg, CQ 60 mg/kg i.p.), the HCT stood at 42.62 ± 4.07%, the HGB is 139.00 ± 13.78 g/L, the MCH is recorded as 15.20 ± 0.65 pg and the MCHC is reported as 326.17 ± 3.82 g/L. Besides, in series [4] (SFN 5 mg/kg, CQ 60 mg/kg i.p.), the MCV is on record as 49.62 ± 0.55 fL, the MPV is 6.62 ± 0.17 fL, the PLT is given as 867.83 ± 134.68 × 10^9/L and the RBC is listed as 8.59 ± 0.83 × 10^12/L. Besides, in series [4] (SFN 5 mg/kg, CQ 60 mg/kg i.p.), the RDW stood at 16.18 ± 0.08% and the WBC is given as 4.18 ± 0.48 × 10^9/L. Also, in series [4] (setting [12]), the “Relative organ weight, heart” value is recorded as 0.63 ± 0.13%; the “Relative organ weight, left kidney” value stood at 0.84 ± 0.19%; the “Relative organ weight, liver” value was found to be 6.74 ± 0.35%; the “Relative organ weight, lung” value is listed as 0.72 ± 0.19%. In addition, in series [4] (setting [12]), the “Relative organ weight, right kidney” value is recorded as 0.98 ± 0.17% and the “Relative organ weight, spleen” value was 0.79 ± 0.14%. In addition, the “Toxicity to nude mice (overall)” value in series [4] is on record as “no obvious toxicity”. In series [10], the “Fluorescent puncta (yellow = autophagosomes, red = autolysosomes)” value was “many yellow puncta and red puncta”. Also, the “LC3B-II and P62 expression in tumors compared to control” value in [11] was “increased of LC3B-Ⅱ and decreased P62 expression”.
Regarding `COC(=O)C[C@H](NC(=O)[C@H](C)NC(=O)[C@@H](NC(=O)OCc1ccccc1)C(C)C)C(=O)CF` [Z-VAD-FMK, reference compound] (Cbz-Val-Ala-Asp(OMe)-CH2F), the “Effect on cell proliferation (CCK-8)” value in the series with ECa109 cells [5] (ECa109, Z-VAD-FMK 20 μmol/L alone, 48 h, Fig. 2C) was “no obvious effects on cell proliferation”; in the series with EC9706 cells [6] (EC9706, Z-VAD-FMK 20 μmol/L alone, 48 h, Fig. 2C), “no obvious effects on cell proliferation”.
Turning to `CO/C1=C\C(C)=C\[C@@H](C)[C@@H](O)[C@@H](C)C/C(C)=C/C=C/[C@H](OC)[C@@H]([C@@H](C)[C@@H](O)[C@H](C)[C@@]2(O)C[C@@H](O)[C@H](C)[C@@H](C(C)C)O2)OC1=O` [bafilomycin A1, reference compound], the “Fluorescent puncta (yellow = autophagosomes, red = autolysosomes)” value in [10] is “many yellow puncta”.

The record behind these values is PMC8148075 (Acta Pharmaceutica Sinica. B, 2020).
